From ChEMBL document CHEMBL3352504, “New series of monoamidoxime derivatives displaying versatile antiparasitic activity” (Eur J Med Chem, 2014)

Columns and labels:
[1] = Cytotoxicity against mouse J774A1 cells incubated for 72 hrs by MTT assay; type: cell-based, J774.A1
Outline: (§1)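 Cytotoxicity was measured by MTT in mouse J774A.1 macrophages and human HepG2 hepatocyte-derived cells, with doxorubicin as the cytotoxic reference. The 50% cytotoxic concentration (CC50) came from three independent experiments in duplicate, reported as mean ± SD.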

[2] = Selectivity index, ratio of CC50 for mouse J774A1 cells to IC50 for Leishmania donovani MHOM/IN/00/DEVI promastigotes; type: functional, J774.A1
Outline: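 SI was calculated as J774A.1 macrophage CC50 (MTT) divided by L. donovani promastigote IC50. Both inputs were means of three independent experiments run in duplicate.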

[3] = Selectivity index, ratio of CC50 for human HepG2 cells to IC50 for chloroquine, pyrimethamine and proguanil-resistant Plasmodium falciparum K1; type: functional
Outline: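 SI = HepG2 CC50 / PfK1 IC50. CC50 was from an MTT assay on human HepG2 cells, and IC50 from the SYBR Green I fluorescence assay on P. falciparum K1. Each assay was three independent experiments in duplicate.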

Plasmodium falciparum = assay: Antiplasmodial activity against chloroquine, pyrimethamine and proguanil-resistant Plasmodium falciparum K1 infected in human erythrocytes assessed as reduction in Parasitemia incubated for 72 hrs by SYBR Green I fluorescence-based method; type: functional, organism-based; details: K1, 72 h
Outline: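 Multidrug-resistant P. falciparum K1 was tested in vitro with a SYBR Green I fluorescence-based read-out. IC50 was calculated from three independent experiments, each run in duplicate, and reported as mean ± SD.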

[4] = Cytotoxicity against human HepG2 cells incubated for 72 hrs by MTT assay; type: cell-based; outline: as §1
Leishmania donovani = assay: Antileishmanial activity Leishmania donovani MHOM/IN/00/DEVI promastigotes incubated for 72 hrs by MTT assay; type: functional, organism-based
Outline: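 Promastigotes of strain MHOM/IN/00/DEVI were exposed to compounds alongside amphotericin B and pentamidine reference drugs under identical conditions. IC50 was determined from three independent experiments, each run in duplicate, and reported as mean ± SD.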

Structure (SMILES): CC1(c2ccc(Cl)cc2)CC(S(=O)(=O)c2ccc(F)cc2)=C(c2ccc(/C(N)=N\O)cc2)O1 (configuration not stated)
- CC50 at 72 h [1]: 31.5 µM
- Ratio CC50/IC50 [2]: 0.7
- Ratio CC50/IC50 [3]: <6.1
- IC50 (Plasmodium falciparum): > 10 µM
- CC50 at 72 h [4]: 61.4 µM
- IC50 (Leishmania donovani): 48.4 µM

Structure (SMILES): COc1ccc(C2(c3ccccc3)CC(S(=O)(=O)c3ccc(F)cc3)=C(c3ccc(/C(N)=N\O)cc3)O2)cc1 (configuration not stated)
- CC50 at 72 h [1]: 11.3 µM
- Ratio CC50/IC50 [2]: <0.2
- Ratio CC50/IC50 [3]: 7
- IC50 (Plasmodium falciparum): 4.17 µM
- CC50 at 72 h [4]: 29.4 µM
- IC50 (Leishmania donovani): > 50 µM

Structure (SMILES): N/C(=N/O)c1ccc(C2=C(S(=O)(=O)c3ccc(F)cc3)CC(c3ccccc3)(c3ccccc3)O2)cc1
- CC50 at 72 h [1]: 10.2 µM
- Ratio CC50/IC50 [2]: 0.7
- Ratio CC50/IC50 [3]: 4.9
- IC50 (Plasmodium falciparum): 3.9 µM
- CC50 at 72 h [4]: 19.2 µM
- IC50 (Leishmania donovani): 15.7 µM

Structure (SMILES): CC1(Cc2ccccc2)CC(S(=O)(=O)c2cccc(C(F)(F)F)c2)=C(c2ccc(/C(N)=N\O)cc2)O1 (configuration not stated)
- CC50 at 72 h [1]: 14.5 µM
- Ratio CC50/IC50 [2]: 1.2
- Ratio CC50/IC50 [3]: 5.1
- IC50 (Plasmodium falciparum): 6.54 µM
- CC50 at 72 h [4]: 33.4 µM
- IC50 (Leishmania donovani): 11.9 µM

Structure (SMILES): CC1(c2ccccc2)CC(S(=O)(=O)c2ccc(F)cc2)=C(c2ccc(/C(N)=N\O)cc2)O1 (configuration not stated)
- CC50 at 72 h [1]: 29.7 µM
- Ratio CC50/IC50 [2]: <0.6
- Ratio CC50/IC50 [3]: <6.8
- IC50 (Plasmodium falciparum): > 10 µM
- CC50 at 72 h [4]: 68.3 µM
- IC50 (Leishmania donovani): > 50 µM

Structure (SMILES): CC1(c2ccc(Br)cc2)CC(S(=O)(=O)c2ccc(F)cc2)=C(c2ccc(/C(N)=N\O)cc2)O1 (configuration not stated)
- CC50 at 72 h [1]: 10.5 µM
- Ratio CC50/IC50 [2]: 1
- Ratio CC50/IC50 [3]: <1.9
- IC50 (Plasmodium falciparum): > 10 µM
- CC50 at 72 h [4]: 19.2 µM
- IC50 (Leishmania donovani): 10.8 µM

Structure (SMILES): CC1(Cc2ccccc2)CC(S(=O)(=O)c2ccccc2F)=C(c2ccc(/C(N)=N\O)cc2)O1 (configuration not stated)
- CC50 at 72 h [1]: 29.1 µM
- Ratio CC50/IC50 [2]: 3.2
- Ratio CC50/IC50 [3]: <6.2
- IC50 (Plasmodium falciparum): > 10 µM
- CC50 at 72 h [4]: 61.7 µM
- IC50 (Leishmania donovani): 9.16 µM

Structure (SMILES): CC1(c2ccc(-c3ccccc3C#N)cc2)CC(S(=O)(=O)c2ccc(F)cc2)=C(c2ccc(/C(N)=N\O)cc2)O1 (configuration not stated)
- CC50 at 72 h [1]: 9.29 µM
- Ratio CC50/IC50 [2]: 0.4
- Ratio CC50/IC50 [3]: <5.8
- IC50 (Plasmodium falciparum): > 10 µM
- CC50 at 72 h [4]: 58.3 µM
- IC50 (Leishmania donovani): 21 µM

Structure (SMILES): CC1(c2ccc(-c3cccc([N+](=O)[O-])c3)cc2)CC(S(=O)(=O)c2ccc(F)cc2)=C(c2ccc(/C(N)=N\O)cc2)O1 (configuration not stated)
- CC50 at 72 h [1]: 11.1 µM
- Ratio CC50/IC50 [2]: 0.8
- Ratio CC50/IC50 [3]: >8.6
- IC50 (Plasmodium falciparum): 5.82 µM
- CC50 at 72 h [4]: > 50 µM
- IC50 (Leishmania donovani): 14.1 µM

Structure (SMILES): Cc1ccc(-c2ccc(C3(C)CC(S(=O)(=O)c4ccc(F)cc4)=C(c4ccc(/C(N)=N\O)cc4)O3)cc2)cc1 (configuration not stated)
- CC50 at 72 h [1]: 7.91 µM
- Ratio CC50/IC50 [2]: 0.7
- Ratio CC50/IC50 [3]: <1.4
- IC50 (Plasmodium falciparum): > 10 µM
- CC50 at 72 h [4]: 13.7 µM
- IC50 (Leishmania donovani): 11.8 µM

Structure (SMILES): CC1(c2ccc(-c3cccc(/C(N)=N\O)c3)cc2)CC(S(=O)(=O)c2ccc(F)cc2)=C(c2ccc(/C(N)=N\O)cc2)O1 (configuration not stated)
- CC50 at 72 h [1]: 11 µM
- Ratio CC50/IC50 [2]: <0.2
- Ratio CC50/IC50 [3]: 4.4
- IC50 (Plasmodium falciparum): 4.34 µM
- CC50 at 72 h [4]: 19 µM
- IC50 (Leishmania donovani): > 50 µM

Structure (SMILES): CC1(Cc2ccccc2)CC(S(=O)(=O)c2c(F)cccc2F)=C(c2ccc(/C(N)=N\O)cc2)O1 (configuration not stated)
- CC50 at 72 h [1]: 27 µM
- Ratio CC50/IC50 [2]: 1.2
- Ratio CC50/IC50 [3]: 33.2
- IC50 (Plasmodium falciparum): 2.76 µM
- CC50 at 72 h [4]: 91.4 µM
- IC50 (Leishmania donovani): 22.1 µM

Structure (SMILES): C[C@H]1c2cccc(O)c2C(=O)C2=C(O)[C@]3(O)C(=O)C(C(N)=O)=C(O)[C@@H](N(C)C)[C@@H]3[C@@H](O)[C@@H]21.O [DOXYCYCLINE]
- Ratio CC50/IC50 [3]: 4

Structure (SMILES): CC1(Cc2ccccc2)CC(S(=O)(=O)c2ccccc2C(F)(F)F)=C(c2ccc(/C(N)=N\O)cc2)O1 (configuration not stated)
- CC50 at 72 h [1]: 23.5 µM
- Ratio CC50/IC50 [2]: 1.5
- Ratio CC50/IC50 [3]: <5.7
- IC50 (Plasmodium falciparum): > 10 µM
- CC50 at 72 h [4]: 57.5 µM
- IC50 (Leishmania donovani): 15.5 µM

Structure (SMILES): COc1cc(-c2ccc(C3(C)CC(S(=O)(=O)c4ccc(F)cc4)=C(c4ccc(/C(N)=N\O)cc4)O3)cc2)cc(OC)c1OC (configuration not stated)
- CC50 at 72 h [1]: 5.22 µM
- Ratio CC50/IC50 [2]: <0.2
- Ratio CC50/IC50 [3]: >9.9
- IC50 (Plasmodium falciparum): 5.03 µM
- CC50 at 72 h [4]: > 50 µM
- IC50 (Leishmania donovani): > 25 µM

Structure (SMILES): COc1cccc2c1C(=O)c1c(O)c3c(c(O)c1C2=O)C[C@@](O)(C(=O)CO)C[C@@H]3O[C@H]1C[C@H](N)[C@H](O)[C@H](C)O1 [DOXORUBICIN]
- CC50 at 72 h [1]: 0.01 µM
- CC50 at 72 h [4]: 0.02 µM

Structure (SMILES): CC1(c2ccc(-c3ccc(/C(N)=N\O)cc3)cc2)CC(S(=O)(=O)c2ccc(F)cc2)=C(c2ccc(/C(N)=N\O)cc2)O1 (configuration not stated)
- CC50 at 72 h [1]: 3.94 µM
- Ratio CC50/IC50 [2]: <0.08
- Ratio CC50/IC50 [3]: 3.1
- IC50 (Plasmodium falciparum): 4.93 µM
- CC50 at 72 h [4]: 15.3 µM
- IC50 (Leishmania donovani): > 50 µM

Structure (SMILES): CCC1(c2ccccc2OC)CC(S(=O)(=O)c2ccc(F)cc2)=C(c2ccc(/C(N)=N\O)cc2)O1 (configuration not stated)
- CC50 at 72 h [1]: 9.88 µM
- Ratio CC50/IC50 [2]: 0.8
- Ratio CC50/IC50 [3]: 3.4
- IC50 (Plasmodium falciparum): 7.88 µM
- CC50 at 72 h [4]: 27 µM
- IC50 (Leishmania donovani): 12.4 µM

Structure (SMILES): C[C@@H]1[C@H](O)[C@@H](C)/C=C/C=C/C=C/C=C/C=C/C=C/C=C/[C@H](O[C@@H]2O[C@H](C)[C@@H](O)[C@H](N)[C@@H]2O)C[C@@H]2O[C@](O)(C[C@@H](O)C[C@@H](O)[C@H](O)CC[C@@H](O)C[C@@H](O)CC(=O)O[C@H]1C)C[C@H](O)[C@H]2C(=O)O [AMPHOTERICIN B]
- CC50 at 72 h [1]: 6.91 µM
- Ratio CC50/IC50 [2]: 47.1
- IC50 (Leishmania donovani): 0.15 µM

Structure (SMILES): CC1(Cc2ccccc2)CC(S(=O)(=O)c2ccc(F)cc2F)=C(c2ccc(/C(N)=N\O)cc2)O1 (configuration not stated)
- CC50 at 72 h [1]: 41.5 µM
- Ratio CC50/IC50 [2]: 1.3
- Ratio CC50/IC50 [3]: 11
- IC50 (Plasmodium falciparum): 8.21 µM
- CC50 at 72 h [4]: 90.6 µM
- IC50 (Leishmania donovani): 32.5 µM

Structure (SMILES): CC1(c2ccc(-c3ccncc3)cc2)CC(S(=O)(=O)c2ccc(F)cc2)=C(c2ccc(/C(N)=N\O)cc2)O1 (configuration not stated)
- CC50 at 72 h [1]: 6.75 µM
- Ratio CC50/IC50 [2]: 0.2
- Ratio CC50/IC50 [3]: 9.5
- IC50 (Plasmodium falciparum): 3.2 µM
- CC50 at 72 h [4]: 30.3 µM
- IC50 (Leishmania donovani): 28 µM

Structure (SMILES): N=C(N)c1ccc(OCCCCCOc2ccc(C(=N)N)cc2)cc1 [PENTAMIDINE]
- Ratio CC50/IC50 [2]: 0.1

Structure (SMILES): CC1(Cc2ccccc2)CC(S(=O)(=O)c2cccc(F)c2)=C(c2ccc(/C(N)=N\O)cc2)O1 (configuration not stated)
- CC50 at 72 h [1]: 28.3 µM
- Ratio CC50/IC50 [2]: 2.2
- Ratio CC50/IC50 [3]: 8.3
- IC50 (Plasmodium falciparum): 7.16 µM
- CC50 at 72 h [4]: 59.6 µM
- IC50 (Leishmania donovani): 13.1 µM

Structure (SMILES): CC1(c2ccc(-c3ccco3)cc2)CC(S(=O)(=O)c2ccc(F)cc2)=C(c2ccc(/C(N)=N\O)cc2)O1 (configuration not stated)
- CC50 at 72 h [1]: 4.56 µM
- Ratio CC50/IC50 [2]: <0.2
- Ratio CC50/IC50 [3]: <0.7
- IC50 (Plasmodium falciparum): > 10 µM
- CC50 at 72 h [4]: 7.01 µM
- IC50 (Leishmania donovani): > 25 µM
